Screening data (PubChem)
HKDC1 inhibitor = inhibitors of human hexokinase HKDC1 | Q2TB90 | 0.16% of 340,000 active | AID 493160 | recombinant HKDC1, G6PDH/diaphorase resazurin coupled fluorescence | inhibition, % at 20 µM;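 active means inhibition above about 35% when tested at 20 µM, limit read from the data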;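 further: plate controls were DMSO wells with enzyme for no effect and DMSO wells lacking enzyme for full effect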
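Assay system: recombinant HKDC1 hexokinase; detection: coupled resazurin fluorescence, excitation 525 nm, emission 613 nm; benchmarks: DMSO-plus-enzyme-mix negative control, buffer-substituted positive control; compound dosing: single 20 µM dose; schedule: 90 min at room temperature in dark; also added: glucose plus 1 mM ATP as hexokinase substrates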
G6PDH counter = L. mesenteroides G6PDH inhibition counter-screen; Purified L. mesenteroides G6PDH, diaphorase/resazurin coupled fluorescence, 45 min; inhibition, % at 5 µM; 0.12% of 200,000 active; in the data active means inhibition above about 50%
Diaphorase inh = diaphorase inhibition or chemical oxidation counter-screen; diaphorase resazurin-to-resorufin fluorescence, NADH, 16 min; bacterial (C. kluyveri) enzyme, not human; inhibition, % at 20 µM; 0.69% of 190,000 active;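 active means primary screen inhibition at 20 µM above a set limit, cut at about 50% in these data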;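 further: plate controls were DMSO with full reaction for no effect and wells lacking NADH for full effect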
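Benchmarks: positive control wells lacking NADH, neutral wells with DMSO only. System: bacterial diaphorase enzyme (C. kluyveri). Input: 0.14 U/mL diaphorase, enzyme working solution. Detection: resorufin fluorescence, excitation 544 nm, emission 590 nm. Times: 16-min room-temperature incubation before reading.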
TbHK1 inh = blocks Trypanosoma brucei hexokinase 1 activity; AID 1430; 0.11% of 220,000 active; recombinant TbHK1, G6PDH-coupled NADH A340; inhibition, % at 10 µM;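 active means inhibition of 50% or more in the single-dose primary screen; inactive means inhibition below 50%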
PfG6PD inh = PfG6PD (Plasmodium falciparum) enzyme inhibition | PfGluPho enzyme, NADPH resazurin-diaphorase fluorescence | inhibition, % at 20 µM | 0.78% of 350,000 active;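 active means inhibition reaching at least a set limit at 20 µM in the primary screen, cut at about 59% in these data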;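 further: 0% = DMSO wells with substrate and 100% = DMSO wells lacking glucose-6-phosphate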
* hit, by the source's call; . = no result shown. Most compounds without a hit are left out; they make up all but 1.2% or so of the library.

SMILES | HKDC1 inhibitor | G6PDH counter | Diaphorase inh | TbHK1 inh | PfG6PD inh
O=C1C=CC(=O)N1c1ccc(OC(F)F)cc1 | -7.0 | -10.6 | 11.2 | -1.4 | 87.5*
CC1OC2(C)OC(=N)C1(C#N)C(C#N)(C#N)C2c1ccccc1 (stereo not drawn) | -2.2 | -6.3 | 10.8 | -8.1 | -3.1
CN(C)c1ccc(N=Cc2ccco2)cc1 | 3.3 | 28.5 | 47.7 | 6.4 | 60.1*
Cc1ccc2[nH]c3c(c2c1)CCc1cn[nH]c1-3 | 20.1 | -45.4 | 69.7* | 2.5 | 40.1
O=c1c(OC2OC(CO)C(O)C(O)C2O)c(-c2ccc(O)c(O)c2)oc2cc(O)cc(O)c12 (stereo not drawn) | -0.4 | 41.2 | 61.7* | -19.3 | -21.8
COc1ccc(NS(=O)(=O)c2cc(NC(=O)c3ccc(Cl)cc3)ccc2N2CCOCC2)cc1 | -1.5 | . | . | . | 20.0
N#Cc1cccc(N=Cc2c(O)ccc3ccccc23)c1 | 32.3 | 62.1* | 36.4 | 1.8 | 16.4
CCCCOC(=O)C1=C(C)Nc2ncnn2C1c1ccc(OC)c(OC)c1 (stereo not drawn) | 7.2 | 6.6 | 16.4 | 0.8 | 33.9
CC(Sc1ncnc2sccc12)C(=O)Nc1ccc(S(=O)(=O)N2CCOCC2)cc1 (stereo not drawn) | -1.0 | . | . | . | 7.0
O=C(Nc1ccc(Cl)cc1Cl)c1cccc(N2C(=O)C=CC2=O)c1 | -6.9 | . | . | . | 112.9*
COC(=O)c1cc2n3ccccc3c(C)c(-c3ccccc3)c-2c1C(=O)OC | 0.8 | -4.2 | 57.0* | -46.8 | -31.1
COC(=O)Nc1cccn(Cc2c(Cl)cccc2Cl)c1=O | 4.6 | 12.0 | 51.1* | 0.5 | -12.9
O=C(NC1CCCCC1)C(c1cccnc1)N(C(=O)c1csnn1)c1ccc(F)cc1 (stereo not drawn) | -9.9 | . | . | . | 2.3
c1ccc(Nc2ccc3c4c(cccc24)CC3)cc1 | -2.2 | 6.4 | 6.2 | 0.1 | 20.4
O=[N+]([O-])c1c(NCCCO)cc(SCc2ccco2)c2nonc12 | 2.3 | 14.9 | 65.7* | -4.3 | 28.4
CN1CCN(C(=O)CN(C)S(=O)(=O)c2ccc(F)cc2)CC1 | 0.1 | . | . | . | 3.8
CCC1CCCCN1c1nc2c(C=O)c(C)nn2c2ccccc12 (stereo not drawn) | -7.6 | -23.7 | 67.6* | -17.7 | -6.6
CCOc1ccc(C=Nc2cccc3ncccc23)cc1 | 12.4 | 12.3 | 51.2* | -10.8 | 12.5
C=C1N(C)c2cc([N+](=O)[O-])c(N)cc2C1(C)C | 7.0 | 44.5 | 74.6* | -6.8 | 33.4
COc1ccc(C(=O)NCCOc2cccc(OC)c2)cc1 | -8.7 | 10.8 | 67.5* | 4.1 | 22.9
CSc1nc(-c2ccco2)nn1S(=O)(=O)c1ccc(C)cc1 | -0.5 | 1.9 | 58.5* | 2.2 | 13.8
COc1ccc(C2CC(O)(c3ccccc3)Oc3cc(OC)c(OC)c(OC)c32)cc1 (stereo not drawn) | 16.1 | . | . | -9.8 | 39.8
COc1ccc(N(CC(=O)N2CCN(c3ccccc3)CC2)S(=O)(=O)c2ccccc2)cc1 | . | . | . | . | 16.2
O=C1CCC(C(=O)Nc2cccc(S(=O)(=O)Nc3ccccc3F)c2)=NN1 | -37.3 | . | . | . | 92.2*
O=C(NCCOc1ccccc1F)C1CCC(=O)N(CCc2cccc(F)c2)C1 (stereo not drawn) | -9.1 | . | . | . | 3.8
SMILES | HKDC1 inhibitor | G6PDH counter | Diaphorase inh | TbHK1 inh | PfG6PD inh
Cc1ccc2c(c1)N(CC(=O)NC1CCC(C)CC1)C(=O)CO2 (stereo not drawn) | -4.1 | 6.0 | 10.7 | 20.6 | 5.4
CCOC(=O)C1=C(C)NC(=O)CC1c1cc2c(cc1[N+](=O)[O-])OCO2 (stereo not drawn) | 0.1 | 28.8 | 72.0* | -4.6 | 2.1
CCN(CC)c1ccc(N=Cc2ccc([N+](=O)[O-])o2)cc1 | 4.8 | 12.6 | 49.1 | -2.9 | 69.3*
O=C1c2cccc(O)c2C(=O)c2c(O)cccc21 | . | 17.4 | 25.5 | 2.6 | .
O=C(Nc1cccc([N+](=O)[O-])c1)Nc1ccc2c(c1)OCCO2 | 8.4 | 7.0 | 23.3 | -7.8 | 35.6
N#CC(c1nc2ccccc2nc1N1CCCC1)S(=O)(=O)c1ccccc1 (stereo not drawn) | 6.2 | 28.9 | 53.2* | -1.7 | 28.9
COc1cc(-c2nnc(CSc3nnc(Nc4ccc(C(C)C)cc4)s3)o2)cc(OC)c1OC | -5.7 | -16.4 | 10.5 | -24.1 | 17.0
NC(=O)CN1CCOCCN(CC(N)=O)CCOCC1 | -0.2 | 55.9* | 8.2 | . | 14.3
CC(NS(=O)(=O)CCNC(=O)c1ccccc1)c1ccccc1 (stereo not drawn) | 2.0 | . | . | . | 0.8
CN(C)C(=O)c1ccc(-n2cccn2)nc1 | -13.3 | 0.8 | -9.0 | -0.8 | 0.0
CC(/C=N/n1c(-c2cc(C)[nH]n2)n[nH]c1=S)=C\c1ccccc1 | 15.9 | 3.8 | 50.7* | -5.7 | 30.4
COC(=O)Cn1cc(/C=C(/C#N)C(=O)N2CCOCC2)c2ccccc21 | 0.5 | 13.7 | 7.9 | -25.8 | -5.2
N#CC1=C2SCC(O)(c3ccccc3)N2C(=O)CC1c1cccs1 (stereo not drawn) | -3.9 | 8.8 | -0.1 | -32.9 | -7.8
COc1ccc(NC(=O)c2cc3c(COC(C)=O)cnc(C)c3oc2=Nc2cccc(C(=O)O)c2)c(OC)c1 | 0.7 | . | . | . | 67.8*
Cc1cc(C)n2nc(SC(C)C(=O)Nc3ccc(Cl)cn3)nc2n1 (stereo not drawn) | 25.0 | 3.5 | 65.7* | -0.9 | 16.8
COc1ccc(C(CC(=O)Nc2ccccn2)N2Cc3ccccc3C2=O)cc1OC (stereo not drawn) | -0.7 | . | . | . | -10.8
COc1ccccc1NC(=O)N(C)C[C@@H]1OCc2cn(nn2)CCCC(=O)N([C@H](C)CO)C[C@H]1C | . | . | . | . | -0.2
CN(C)c1ccc(/C=N/NC(=S)NCc2ccco2)cc1 | -2.9 | 3.8 | 12.9 | -4.8 | -0.2
CC1Sc2ccc(S(=O)(=O)CCC(=O)NC(C)c3ccccc3)cc2NC1=O (stereo not drawn) | -6.7 | . | . | . | -3.7
COc1ccc(Cn2nnnc2C(C(C)C)N2CCN(c3ccccc3OC)CC2)cc1 (stereo not drawn) | 4.3 | -2.3 | 17.1 | -2.5 | -9.6
Cc1ccc(NC(=O)c2ccc(F)cc2F)cc1NS(C)(=O)=O | -10.8 | . | . | -4.1 | -1.2
CSc1nc2c(c(=O)[nH]c(=O)n2C)n1Cc1ccccc1Cl | 0.4 | . | . | . | 11.4
O[C@H]1C[C@H](c2ccc(Cl)cc2)N(CC2CCCCC2)C[C@@H]1n1cc(C2CC2)nn1 | . | . | . | . | 37.9
